This note sets out measurements from ChEMBL document CHEMBL4665634, “Inhibiting Aβ toxicity in Alzheimer's disease by a pyridine amine derivative” (Eur J Med Chem, 2019).

The source made the active and inactive calls. No cut-off for these calls is given here.

Assay [1] concerns Caenorhabditis elegans. Put plainly: Effect on skn-1 mRNA expression in Caenorhabditis elegans CL4176 at 50 uM by qRT-PCR analysis. It is filed as functional. In outline: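 CL4176 qRT-PCR of skn-1 or sod-3. RNA extracted with Trizol, EvaGreen qRT-PCR run for 40 cycles (95 °C 5 s, 60 °C 5 s). Normalized to ama-1 by the 2^−ΔΔCt method. Three independent RNA/cDNA preparations, run in triplicate.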

A short description of assay [2]: Inhibition of Zn2+ induced amyloid beta (1 to 40) aggregation assessed as reduction in fluorescence intensity at 20 uM preincubated for 5 mins in presence of ZnCl2 followed by compound addition addition and incubated for 24 hrs by Thioflavin T based fluorometric assay. The essentials: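 Aβ40 (20 µM) preincubated with CuCl2 or ZnCl2 (20 µM) for 5 min at room temperature. Compound (20 µM) added, incubated 37 °C for 24 h. ThT (5 µM) added, fluorescence read at ex 450/em 485 nm. Mean ± S.D. of at least three independent experiments.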

Assay [3] has as its target T1, Amyloid-beta precursor protein (Homo sapiens, UniProt P05067). Kind of assay: Inhibition of self-induced amyloid beta (1 to 42) (unknown origin) aggregation assessed as decrease in negative band ellipticity and shift around 230 nm resulting in modulation of amyloid beta (1 to 42) conformation at 80 uM incubated for 24 hrs by circular dichroism spectroscopy. The essentials:
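CD spectra taken on Aβ42 (40 µM). Metal ion (ZnCl2 or CuCl2, 40 µM) was preincubated 5 min at room temperature where present, then compound (80 µM) was added and incubated at 37 °C for 24 h. Spectra recorded 190–270 nm in a 1.0 cm quartz cell, bandwidth 0.1 nm, response time 10 s.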
On the technique in general: Circular dichroism is the unequal absorption of left and right circularly polarised light.

Assay [4] in a line: Inhibition of Zn2+ induced amyloid beta (1 to 40) aggregation assessed as appearance of granule like species at 0.1 to 100 uM incubated for 24 hrs uranyl acetate staining-based by TEM analysis. The conditions noted are these: dose microM 0.1-100, time 24.0 hrs.
The nature of assay [5]: Inhibition of Cu2+ induced amyloid beta (1 to 40) aggregation assessed as appearance of granule like species at 0.1 to 100 uM incubated for 24 hrs uranyl acetate staining-based by TEM analysis. The settings on record: dose microM 0.1-100, time 24.0 hrs.
For assay [6], the target named is T1, Amyloid-beta precursor protein. Put plainly: Inhibition of amyloid beta (1 to 42)-induced paralysis in transgenic Caenorhabditis elegans CL4176 expressing human amyloid beta (1 to 42) assessed as paralyzed worms at 100 uM treated for 49 hrs at 25 degreeC by microscopic analysis (reference value: 87 %). Set-up: scale not given: the % may be the effect or the level left.

Assay [7] has the same target. Put plainly: Inhibition of amyloid beta (1 to 42)-induced paralysis in transgenic Caenorhabditis elegans GMC101 expressing human amyloid beta (1 to 42) assessed as paralyzed worms at 50 uM measured after 92 hrs by microscopic analysis relative to control. The arrangement: scale not given: the % may be the effect or the level left.
For assay [8] the target is unchanged. Kind of assay: Inhibition of amyloid beta (1 to 42)-induced paralysis in transgenic Caenorhabditis elegans GMC101 expressing human amyloid beta (1 to 42) assessed as paralyzed worms at 200 uM measured after 92 hrs by microscopic analysis relative to control. The arrangement: scale not given: the % may be the effect or the level left.
The target is the same in assay [9]. Put plainly: Inhibition of amyloid beta (1 to 42)-induced paralysis in transgenic Caenorhabditis elegans CL4176 L3 expressing human amyloid beta (1 to 42) assessed as roller movement of worms by microscopic analysis.
The target is the same in assay [10]. Kind of assay: Inhibition of amyloid beta (1 to 42)-induced paralysis in transgenic Caenorhabditis elegans GMC101 L3 expressing human amyloid beta (1 to 42) assessed as reduction in fluorescence intensity at 50 uM incubated for 2 days by fluorescence based confocal microscopic analysis relative to control. The settings on record: time 2.0 day. The essentials: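 GMC101 L3 worms kept on compound plates (50, 100 µM) at 25 °C for 2 days, mounted on 2% agarose pads. GFP imaged by confocal microscopy at ex 488/em 500–530 nm and intensity quantified. Two experiments, 15 worms per group.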

Assay [11] relates to Caenorhabditis elegans. Kind of assay: Reduction in less than 55 kDa amyloid beta species expression in Caenorhabditis elegans CL4176 at 50 uM after 48 hrs by Western blot analysis. It is filed as functional. The essentials: (§1)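 CL4176 raised on plates with compound (50 µM) at 15 °C to L3, then kept at 25 °C for 2 days. Worms sonicated in 0.1 M phosphate buffer, 16 µg protein run on 12% SDS-PAGE and blotted to PVDF. Probed with 6E10 (1:1000) and HRP anti-mouse secondary, with β-actin as the loading control.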
Background: A western blot detects proteins with antibodies after separation by electrophoresis.

Assay [12] concerns Caenorhabditis elegans. Kind of assay: Reduction in 16 kDa amyloid beta species expression in Caenorhabditis elegans CL4176 at 50 uM after 48 hrs by Western blot analysis. It counts as functional. In outline:
as §1

In assay [13] the test system is Caenorhabditis elegans. Kind of assay: Antioxidant activity in Caenorhabditis elegans CL4176 assessed as effect on juglone-induced ROS level by measuring relative fluorescence intensity at 50 uM and 15 to 25 degreeC after 48 hrs by H2DCF-DA probe based fluorescence assay ( Rvb = 74.23 %). It counts as functional.
Assay [14] concerns Caenorhabditis elegans. Kind of assay: Upregulation of hsp-60 mRNA expression in Caenorhabditis elegans CL4176 at 50 uM by qRT-PCR analysis relative to control. It is filed as functional. The essentials: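 CL4176 worms treated with compound at 25 °C for 48 h (50, 100 µM for amy-1). RNA extracted with Trizol, cDNA made, EvaGreen qRT-PCR run for 40 cycles (95 °C 5 s, 60 °C 5 s). Normalized to ama-1 by the 2^−ΔΔCt method. Three independent preparations, samples in triplicate.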

For assay [15], the system named is Caenorhabditis elegans. Put plainly: Inhibition of AChE in Caenorhabditis elegans CL4176 assessed as enzyme activity at 25 uM after 48 hrs by DTNB reagent based colorimetric analysis (reference value: 272.49 +/- 14.6 units/L). The essentials:
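Transgenic CL4176 worms kept on NGM plates with compound (0, 25, 50, 100 µM) at 25 °C for 48 h. Lysates made by sonication in 0.1 M phosphate buffer pH 7.4 and centrifuged at 13000 rpm for 5 min. AChE activity in the supernatant was measured with a kit, read as absorbance at 412 nm, given in Units/L normalized to protein concentration, mean ± S.D.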

For assay [16], the system named is Caenorhabditis elegans. Put plainly: Effect on ace-1 mRNA expression in Caenorhabditis elegans CL4176. It counts as functional.
The test system of assay [17] is Mus musculus. Put plainly: Cognitive enhancing effect in APP/PS1 double mutant-transgenic C57BL/6 mouse model assessed as time spent on target quadrant at 1 mg/kg, iv measured on day 6 by Morris water maze test (reference value: 11.77 +/- 5.28 sec). It counts as functional. The settings on record: time 6 day.
In assay [18] the test system is Mus musculus. Put plainly: Cognitive enhancing effect in APP/PS1 double mutant-transgenic C57BL/6 mouse model assessed as increase in number of hidden escape platform crossings at 1 mg/kg, iv. It counts as functional, organism-based.
The subject of assay [19] is Caenorhabditis elegans. Put plainly: Reduction in Amyloid-beta deposits in transgenic Caenorhabditis elegans CL4176 using anti-Abeta 6E10/rhodamine-phalloidin at 50 to 100 uM after 48 hrs by immunostaining. It is filed as functional. The settings on record: dose microM 50-100, time 48.0 hrs. The essentials: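 CL4176 L3 worms kept on compound plates (50, 100 µM) at 25 °C for 2 days. Fixed in 4% paraformaldehyde and permeabilized with 1% Triton X-100. Stained with 6E10 plus Alexa Fluor 488 secondary and rhodamine-phalloidin (1:4000). Confocal imaging at ex 488/em 500–530 nm and ex 543/em 565–605 nm.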

T1 sequence (P05067 whole entry): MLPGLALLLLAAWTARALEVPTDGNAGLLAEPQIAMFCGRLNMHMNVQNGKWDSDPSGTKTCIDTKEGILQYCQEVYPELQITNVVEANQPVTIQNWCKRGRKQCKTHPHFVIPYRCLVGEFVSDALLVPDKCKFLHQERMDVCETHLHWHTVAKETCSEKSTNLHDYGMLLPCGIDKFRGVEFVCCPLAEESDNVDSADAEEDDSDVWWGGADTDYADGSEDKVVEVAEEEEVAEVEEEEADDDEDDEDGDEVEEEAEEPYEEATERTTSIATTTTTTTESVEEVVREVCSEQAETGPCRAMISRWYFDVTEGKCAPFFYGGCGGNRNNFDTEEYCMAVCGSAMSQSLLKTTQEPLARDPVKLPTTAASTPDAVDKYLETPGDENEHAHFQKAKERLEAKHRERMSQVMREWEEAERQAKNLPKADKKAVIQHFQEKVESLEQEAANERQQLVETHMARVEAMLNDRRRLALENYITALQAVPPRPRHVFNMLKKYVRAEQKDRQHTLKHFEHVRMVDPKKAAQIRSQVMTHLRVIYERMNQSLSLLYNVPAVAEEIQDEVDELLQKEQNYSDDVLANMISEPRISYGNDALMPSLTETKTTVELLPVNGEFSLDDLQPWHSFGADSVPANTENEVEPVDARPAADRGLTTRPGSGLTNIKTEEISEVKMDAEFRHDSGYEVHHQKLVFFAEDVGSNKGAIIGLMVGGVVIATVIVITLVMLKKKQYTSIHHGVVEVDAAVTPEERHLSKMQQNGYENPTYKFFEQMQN

As a reminder, the inhibition is the change of the read-out against control, counted positive when it falls. For the molecule `Oc1cc(CN(Cc2ccccn2)Cc2ccccn2)cc(C[P+](c2ccccc2)(c2ccccc2)c2ccccc2)c1.[Br-]`, the outcome in the assay with Caenorhabditis elegans [1] and in the assay on Caenorhabditis elegans [16] was inactive. Also, the inhibition entry in assay [2], in assay [3], in [4] and in assay [5] was “Active” in each case. Also, the Activity in [6] worked out at 66%; in [7], 74%; in assay [8] it was 35%; in the assay on Caenorhabditis elegans [13], 48.97%; in the assay with Caenorhabditis elegans [15], 248 U/L. Also, the result (in assay [9]; with Caenorhabditis elegans [11]; in the assay with Caenorhabditis elegans [12]; in the assay on Mus musculus [18]; with Caenorhabditis elegans [19]) was Active. Moreover, the inhibition in assay [10] was found to be 43%. Further, the fold change (FC) in the assay with Caenorhabditis elegans [14] was 1.59. Further, the Time with Mus musculus [17] came out at 17.2 s.
